Experimental data collected from several papers.
Lines come from different studies, so protocols differ.
Observed: enzyme activity
Mode: inhibitor
CDK2 with cyclin A: Cyclin-dependent kinase 2, with cyclin A (CDK2, Homo sapiens, UniProt P24941)
CDK2: Cyclin-dependent kinase 2 (CDK2, Homo sapiens, UniProt P24941)

| SMILES | target | test | setting | inhibition [%] |
| --- | --- | --- | --- | --- |
| CCCS(=O)(=O)Nc1ccc(F)c(C(=O)c2c[nH]c3ncc(-c4ccc(Cl)cc4)cc23)c1F | CDK2 with cyclin A |  | 1 µM | < 10 |
| CN1CC(Oc2cnc(C#N)cc2-c2ccn3nc(NC(=O)C4CC4)cc3c2)C1 | CDK2 with cyclin A |  | 1 µM | 0 |
| C=CC(=O)Nc1cc(Nc2nccc(Nc3cc(Cl)c(F)cc3C(C)(C)O)n2)c(OC)cc1N1CC[C@@H](N(C)C)C1 | CDK2 with cyclin A |  | 1 µM | -13 |
| CN(C)C1CCN(CC#Cc2nn(C3CCCC3)c3nc(NCc4ccccc4)ncc23)C1 (stereo not drawn) | CDK2 with cyclin A | FRET | 0.1 µM | 7 |
| Cn1cnc(Br)c1C1=CN(c2ncnc3[nH]cnc23)CCS1 | CDK2 | radiometric | 2 µM | 50.8 |
| COc1cc(-c2cc(-c3ccc(N4CCNCC4)cc3)cnc2N)cc(OC)c1OC | CDK2 with cyclin A |  | 0.1 µM | 1 |
| COc1cc2ncnc(Nc3ccc(Oc4ccccc4)cc3C)c2cc1OC | CDK2 with cyclin A |  | 1 µM | -14 |
| CS(=O)(=O)Nc1cccc(-c2csc(NC(=O)CSc3nc4nccnc4c(=O)n3CCc3ccccc3)n2)c1 | Cyclin-dependent kinase 2, with cyclin O (CDK2, Homo sapiens, UniProt P24941) |  | 10 µM | 8 |
| CNC(=O)c1ccccc1Nc1cc(Nc2ccc(N3CCOCC3)cc2OC)ncc1C(F)(F)F | CDK2 |  | 1 µM | > 50 |
| CC/C(=N\NC(=O)NCc1cccc(O)c1)c1ccc(O)c(C)c1O | Cyclin-dependent kinase 2, with cyclin E1 (CDK2, Homo sapiens, UniProt P24941) |  | 0.1 µM | -16.4 |
| Cn1cncc1C1=CN(c2ncnc3[nH]cnc23)CCS1 | CDK2 | radiometric | 2 µM | 49.1 |
| CN(c1ncccc1CNc1nc(Nc2ccc3c(c2)CC(=O)N3)ncc1C(F)(F)F)S(C)(=O)=O | CDK2 |  | 1 µM | 94.4 |
